Measurements from PubChem BioAssay AID602422 (The Scripps Research Institute Molecular Screening Center, 2012).
“And” between values parts separate entries of the source, which are not always exact repeats. Equal entries are not always repeated. The source made the active and inactive calls.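 The calls were made as follows: active = remaining nuclease activity at or below 52% of the solvent-only control at any tested dose; inactive = above 52% at every tested dose.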

Test system: ATP-dependent helicase/nuclease AddAB (Helicobacter pylori 26695)
Assay: AddAB nuclease inhibitors, single dose, late-stage follow-up, biochemical, radioactivity, purified enzyme, 100 µM, powder samples (AID 602422)
Details: [3H]-dsDNA TCA-soluble nuclease assay, at 100 µM, active compounds read low
How it was run: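 Test system: purified AddAB / Reagent: tritiated phage T7 dsDNA substrate at 6 µM nucleotides (2 µg/mL) / Timing: nuclease reaction for 20 min at 37 °C / Detection: scintillation counting of acid (TCA)-soluble radioactive DNA product / Read-out: percent nuclease activity versus DMSO control, minus enzyme-free background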

Row | Structure (SMILES) | remaining nuclease activity
1 | CC1CCc2c(sc(NC(=O)c3cccs3)c2C#N)C1 (stereo not drawn) | 92% (inactive)
2 | CCn1cc(C(=O)O)c(=O)c2cnc(N3CCN(C(=S)NC(=O)c4ccco4)CC3)nc21 | 89% (inactive)
3 | Cc1ccc(C(=O)Nc2sc3c(c2C#N)CCC3)o1 | 98% (inactive)
4 | N#Cc1c(NC(=O)c2cnccn2)sc2c1CCCC2 | 10% and 36%
5 | CCn1cc(C(=O)O)c(=O)c2cnc(N3CCN(C(=S)NC(=O)c4cccnc4)CC3)nc21 | 101% (inactive)
6 | COC(=O)c1c(NC(=O)c2cnccn2)sc2c1CCCC2 | 93% (inactive)
7 | CCn1cc(C(=O)O)c(=O)c2cnc(N3CCN(C(=S)NC)CC3)nc21 | 101% (inactive)
8 | CSc1ncc(Cl)c(C(=O)Nc2sc3c(c2C(=O)NC2CCS(=O)(=O)C2)CCC(C)C3)n1 (stereo not drawn) | 77% (inactive)
9 | CCn1cc(C(=O)O)c(=O)c2cnc(N3CCN(C(=S)Nc4ccc5c(c4)OCCO5)CC3)nc21 | 62% (inactive)
10 | C=CCNC(=S)N1CCN(c2ncc3c(=O)c(C(=O)O)cn(CC)c3n2)CC1 | 93% (inactive)
11 | N#Cc1c(NC(=O)c2cc(-c3ccccc3)on2)sc2c1CCCC2 | 42%
12 | CCn1cc(C(=O)O)c(=O)c2cnc(N3CCN(C(=S)NCc4ccccc4)CC3)nc21 | 55% (inactive)
13 | CCn1cc(C(=O)O)c(=O)c2cnc(N3CCN(C(=S)Nc4cccc(C(F)(F)F)c4)CC3)nc21 | 8%
14 | CCn1cc(C(=O)O)c(=O)c2cnc(N3CCN(C(=O)Nc4ccccc4)CC3)nc21 | 92% (inactive)
15 | N#Cc1c(NC(=O)c2ccccc2)sc2c1CCC2 | 111% (inactive)
16 | CCn1cc(C(=O)O)c(=O)c2cc(F)c(N3CCN(C(=S)Nc4ccccc4C(F)(F)F)CC3)cc21 | 51%
17 | CCn1cc(C(=O)O)c(=O)c2cnc(N3CCN(C(=S)Nc4ccc5c(c4)OCO5)CC3)nc21 | 46%
18 | Nc1c(NC(=O)c2ccc([N+](=O)[O-])o2)sc2c1CCCC2 | 116% (inactive)
19 | N#Cc1c(NC(=O)c2ccco2)sc2c1CCC2 | 41%
20 | N#Cc1c(NC(=O)c2ccc(-c3ccccc3[N+](=O)[O-])o2)sc2c1CCCC2 | 73% (inactive)
21 | CSc1ncc(Cl)c(C(=O)Nc2sc3c(c2C#N)CCC(C)C3)n1 (stereo not drawn) | 100% (inactive)
22 | Cn1nccc1C(=O)Nc1sc2c(c1C#N)CCCC2 | 71% (inactive)
23 | Cc1sc(NC(=O)c2cnccn2)c(C(=O)OC(C)C)c1-c1ccccc1 | 33%
24 | CCn1cc(C(=O)O)c(=O)c2cnc(N3CCN(C(=S)Nc4ccc(Cl)cc4)CC3)nc21 | 19%
25 | CNC(=O)c1c(NC(=O)c2nc(SCc3ccccc3)ncc2Cl)sc2c1CCCC2 | 21%
26 | N#Cc1c(NC(=O)c2ccc([N+](=O)[O-])o2)sc2c1CCCC2 | 92% (inactive)
27 | N#Cc1c(NC(=O)C2CC=CCC2C(=O)O)sc2c1CCC2 (stereo not drawn) | 92% (inactive)

Row | Structure (SMILES) | remaining nuclease activity
28 | CCn1cc(C(=O)O)c(=O)c2cnc(N3CCN(C(=S)NC4CC5CCC4C5)CC3)nc21 (stereo not drawn) | 6%
29 | N#Cc1c(NC(=O)c2cnccn2)sc2c1CCCCCC2 | 70% (inactive)
30 | CCn1cc(C(=O)O)c(=O)c2cnc(N3CCN(C(=S)Nc4ccccc4)CC3)nc21 | 83% (inactive)
31 | NC(=O)c1c(NC(=O)c2cnccn2)sc2c1CCCC2 | 87% (inactive)
32 | CCn1cc(C(=O)O)c(=O)c2cnc(N3CCN(C(=S)NC(C)c4ccccc4)CC3)nc21 (stereo not drawn) | 13%
33 | N#Cc1c(NC(=O)c2cccc(F)c2)sc2c1CCCC2 | 65% (inactive)
34 | CCn1cc(C(=O)O)c(=O)c2cnc(N3CCNCC3)nc21 | 103% (inactive)
35 | Cc1sc(NC(=O)c2ccc(Br)o2)c(C#N)c1C | 40%
36 | CC1CCc2c(sc(NC(=O)c3ccc([N+](=O)[O-])o3)c2C#N)C1 (stereo not drawn) | 89% (inactive)
37 | CCC(C)(C)C1CCc2c(sc(NC(=O)c3cnccn3)c2C#N)C1 (stereo not drawn) | 103% (inactive)
38 | CCn1cc(C(=O)O)c(=O)c2cnc(N3CCN(C(=S)NC(=O)c4ccccc4Cl)CC3)nc21 | 93% (inactive)
39 | CC1CCc2c(sc(NC(=O)c3ccc([N+](=O)[O-])o3)c2N)C1 (stereo not drawn) | 128% (inactive)
40 | CCn1cc(C(=O)O)c(=O)c2cc(F)c(N3CCN(C(=S)Nc4cccc(C(F)(F)F)c4)CC3)cc21 | 9%
41 | CCn1cc(C(=O)O)c(=O)c2cnc(N3CCN(C(=S)Nc4ccccc4C)CC3)nc21 | 81% (inactive)
42 | Cc1ccc(C(=O)Nc2sc3c(c2C#N)CCCCC3)o1 | 72% (inactive)
43 | COC(=O)c1c(-c2cccc(C)c2)csc1NC(=O)c1cnccn1 | 88% (inactive)
44 | CC1CCc2c(sc(NC(=O)c3cnccn3)c2C#N)C1 (stereo not drawn) | 91% (inactive)
45 | CCn1cc(C(=O)O)c(=O)c2cnc(N3CCN(C(=S)NC(=O)c4cccc(C)c4)CC3)nc21 | 95% (inactive)
46 | CCn1cc(C(=O)O)c(=O)c2cnc(N3CCN(C(=S)Nc4ccccc4Cl)CC3)nc21 | 74% (inactive)
47 | CCn1cc(C(=O)O)c(=O)c2cnc(N3CCN(C(=S)Nc4ccc(F)cc4)CC3)nc21 | 43%
48 | CCn1cc(C(=O)O)c(=O)c2cnc(N3CCN(C(=S)Nc4ccccc4C(F)(F)F)CC3)nc21 | 90% (inactive)
49 | CCn1cc(C(=O)O)c(=O)c2cnc(N3CCN(C(=S)Nc4ccccc4OC)CC3)nc21 | 68% (inactive)
50 | CC1(C)Cc2c(sc(NC(=O)c3ccco3)c2C#N)CO1 | 69% (inactive)
51 | CCn1cc(C(=O)O)c(=O)c2cnc(N3CCN(C(=S)Nc4ccccc4F)CC3)nc21 | 74% (inactive)
52 | COC(=O)c1c(-c2ccccc2)csc1NC(=O)c1cnccn1 | 31%
53 | N#Cc1c(NC(=O)c2ccccc2C(=O)O)sc2c1CCCC2 | 55% (inactive)
